According to ChEMBL document CHEMBL1125400, “Synthesis and antibacterial activity of some novel 6-methyl- and 6-propenyl-substituted carbapenems” (J Med Chem, 1992):
Values after ≈ are worked out from the molar mass of the structure shown. Values joined by “and” are separate entries in the source; they are usually repeats but may differ in a detail not shown here. Equal values may be shown once.

Experiments:
[1] = Half-life by UV spectrophotometry; type: ADME; conditions: for half-life: read-out: Stability (converted)
Method in brief: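 Chemical stability in solution: about 10^-4 M compound in 0.07 M phosphate buffer, pH 7.4, held at 37 °C. Decay followed by UV spectrophotometry; half-life reported in hours.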

Escherichia coli [2] = experiment: In vitro antibacterial activity against Escherichia coli (A15119); type: functional
Method in brief: (§1)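 Broth microdilution MIC in Nutrient Broth with a final inoculum of 5.0 × 10^5 CFU/mL. Trays incubated 18 h at 35 °C. MIC taken as the lowest antibiotic concentration inhibiting bacterial growth, in µg/mL.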

Enterobacter cloacae = experiment: In vitro antibacterial activity against Enterobacter cloacae (A9659); type: functional; method in brief: as §1
Klebsiella pneumoniae [3] = experiment: In vitro antibacterial activity against Klebsiella pneumoniae (A9664); type: functional; method in brief: as §1
Pseudomonas aeruginosa [4] = experiment: In vitro antibacterial activity against Pseudomonas aeruginosa (A9843); type: functional; method in brief: as §1
Providencia rettgeri [5] = experiment: In vitro antibacterial activity against Providencia rettgeri (A22424); type: functional; method in brief: as §1
Proteus vulgaris = experiment: In vitro antibacterial activity against Proteus vulgaris (A21559); type: functional; method in brief: as §1
Staphylococcus aureus = experiment: In vitro antibacterial activity against Staphylococcus aureus (A9537); type: functional; method in brief: as §1
Enterococcus faecalis = experiment: In vitro antibacterial activity against Streptococcus faecalis (A20688); type: functional
Method in brief: (§2)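 Streptococcal MIC by broth microdilution in Todd-Hewitt Broth with a final inoculum of 5.0 × 10^5 CFU/mL. Trays incubated 18 h at 35 °C. Endpoint is the lowest concentration preventing growth, in µg/mL.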

Escherichia coli [6] = experiment: In vitro evaluation for the antibacterial activity […] in e) Escherichia coli (A15119); type: functional
Mus musculus = experiment: Protective dose when administered orally for 50 percent of the mice tested. Mice were treated twice, at 0 and 2 hour after infection with Escherichia coli; type: functional; conditions: po, read-out: PD50
Method in brief: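 Mice infected with E. coli and given test agent orally twice, at 0 and 2 h after infection. PD50 is the dose protecting 50% of animals, expressed as mg/kg per dose.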

Streptococcus pyogenes = experiment: In vitro antibacterial activity against Streptococcus pyogenes (A9604); type: functional; method in brief: as §2
Streptococcus pneumoniae = experiment: In vitro antibacterial activity against Streptococcus pneumoniae (A9585); type: functional; method in brief: as §2
Klebsiella pneumoniae [7] = experiment: In vitro evaluation for the antibacterial activity […] in Klebsiella pneumoniae (A9664); type: functional
Providencia rettgeri [8] = experiment: IIn vitro antibacterial activity against Providencia rettgeri (A22424); type: functional; method in brief: as §1
Pseudomonas aeruginosa [9] = experiment: In vitro evaluation for the antibacterial activity […] in Pseudomonas aeruginosa (A9843); type: functional
[10] = Pseudomonas aeruginosa, read-out: MIC
[11] = Providencia rettgeri, read-out: MIC
[12] = Streptococcus pyogenes, read-out: MIC

| SMILES | half-life [1] [h] | MIC (Escherichia coli [2]) [µg/mL] | MIC (Enterobacter cloacae) [µg/mL] | MIC (Klebsiella pneumoniae [3]) [µg/mL] | MIC (Pseudomonas aeruginosa [4]; [10]) [µg/mL] | MIC (Providencia rettgeri [5]; [11]) [µg/mL] | MIC (Proteus vulgaris) [µg/mL] | MIC (Staphylococcus aureus) [µg/mL] | MIC (Enterococcus faecalis) [µg/mL] | MIC (Escherichia coli [6]) [µg/mL] | ED50 (Mus musculus) [mg/kg] | MIC (Streptococcus pyogenes; [12]) [µg/mL] | MIC (Streptococcus pneumoniae) [µg/mL] | MIC (Klebsiella pneumoniae [7]) [µg/mL] | MIC (Providencia rettgeri [8]) [µg/mL] | MIC (Pseudomonas aeruginosa [9]) [µg/mL] | Stability [1] [h] | MIC (Pseudomonas aeruginosa [4]) [µg/mL] | MIC (Providencia rettgeri [5]) [µg/mL] | MIC (Streptococcus pyogenes) |
| --- | --- | --- | --- | --- | --- | --- | --- | --- | --- | --- | --- | --- | --- | --- | --- | --- | --- | --- | --- | --- |
| C[C@H]1C(SCc2ccccn2)=C(C(=O)O)N2C(=O)[C@H](/C=C/CNc3ccccc3)[C@@H]12 | 35 | 32 (≈ 75.9 µM) | 64 (≈ 152 µM) | 64 (≈ 152 µM) | 64 (≈ 152 µM) | 64 (≈ 152 µM) | 64 (≈ 152 µM) | 0.25 (≈ 0.593 µM) | > 64 | – | – | – | – | – | – | – | – | – | – | – |
| C[C@@H](N)[C@H]1C(=O)N2C(C(=O)O)=C(SCc3cccnc3)[C@H](C)[C@H]12 | 3 | – | 0.06 (≈ 0.18 µM) | 0.13 (≈ 0.39 µM) | 1 (≈ 3 µM) | 2 (≈ 6 µM) | 0.016 (≈ 0.048 µM) | 2 (≈ 6 µM) | 63 (≈ 189 µM) | 0.03 (≈ 0.09 µM) | 8 | 4 (≈ 12 µM) | 4 (≈ 12 µM) | – | – | – | – | – | – | – |
| C[C@H]1C(SCc2cccnc2)=C(C(=O)O)N2C(=O)[C@H](CN)[C@@H]12 | 1.5 | – | 0.016 (≈ 0.0501 µM) | 0.03 (≈ 0.0939 µM) | 1 (≈ 3.13 µM) | 0.25 (≈ 0.783 µM) | 0.016 (≈ 0.0501 µM) | 0.5 (≈ 1.57 µM) | 125 (≈ 391 µM) | 0.008 (≈ 0.025 µM) | > 25 | 0.5 (≈ 1.57 µM) | 0.5 (≈ 1.57 µM) | – | – | – | – | – | – | – |
| C[C@H]1C(SCc2cccnc2)=C(C(=O)O)N2C(=O)[C@H](CO)[C@@H]12 | 45 | – | 0.06 (≈ 0.187 µM) | – | 125 (≈ 390 µM) | – | 0.13 (≈ 0.406 µM) | 0.008 (≈ 0.025 µM) | 4 (≈ 12.5 µM) | 0.016 (≈ 0.0499 µM) | 7 | 0.004 (≈ 0.0125 µM) | 0.002 (≈ 0.00624 µM) | 0.06 (≈ 0.187 µM) | 0.5 (≈ 1.56 µM) | – | – | – | – | – |
| C[C@@H](O)[C@H]1C(=O)N2C(C(=O)O)=C(SCc3cccnc3)[C@H](C)[C@H]12 | 65 | 0.016 (≈ 0.0478 µM) | 0.13 (≈ 0.389 µM) | 0.13 (≈ 0.389 µM) | 125 (≈ 374 µM) | 16 (≈ 47.8 µM) | 0.03 (≈ 0.0897 µM) | 0.016 (≈ 0.0478 µM) | 2 (≈ 5.98 µM) | – | 17 | 0.016 (≈ 0.0478 µM) | 0.016 (≈ 0.0478 µM) | – | – | – | – | – | – | – |
| C[C@H]1C(SCc2ccccn2)=C(C(=O)O)N2C(=O)[C@H](/C=C/CO)[C@@H]12 | 21 | 8 (≈ 23.1 µM) | 32 (≈ 92.4 µM) | 16 (≈ 46.2 µM) | 125 (≈ 361 µM) | 16 (≈ 46.2 µM) | 8 (≈ 23.1 µM) | 1 (≈ 2.89 µM) | 125 (≈ 361 µM) | – | – | 0.06 (≈ 0.173 µM) | 0.13 (≈ 0.375 µM) | – | – | – | – | – | – | – |
| C[C@H]1C(SCc2ccccn2)=C(C(=O)O)N2C(=O)[C@H](/C=C/CN=[N+]=[N-])[C@@H]12 | 21 | 8 (≈ 21.5 µM) | 32 (≈ 86.2 µM) | 16 (≈ 43.1 µM) | – | 32 (≈ 86.2 µM) | 8 (≈ 21.5 µM) | 0.06 (≈ 0.162 µM) | 32 (≈ 86.2 µM) | – | – | 0.03 (≈ 0.0808 µM) | 0.03 (≈ 0.0808 µM) | – | – | 125 (≈ 337 µM) | – | – | – | – |
| C=CC(O)[C@H]1C(=O)N2C(C(=O)O)=C(SCc3ccccn3)[C@H](C)[C@H]12 (stereo partly specified) | 72 | – | – | – | 125 (≈ 361 µM) | 2 (≈ 5.77 µM) | – | – | – | – | – | – | – | – | – | – | 72 | 125 (≈ 361 µM) | 2 (≈ 5.77 µM) | 0.25 µg/mL and 0.56 µg/mL |
